From paper PMC9464004 (Drug Design, Development and Therapy, 2022)
Where two headings read alike, the source gives them in different places.

Tests used:
[1] = cited from earlier work
SGLT2 = conditions: cited from earlier work
[2] = format: in vivo, human; conditions: for CL/F: mean ± SD
In short: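 Healthy Chinese adults took 200 or 400 mg test compound once daily for 8 days. Blood was drawn pre/post-dose Day 1, pre-dose Days 2–8 and post-dose Day 8. Parent and main metabolite were measured by validated LC-MS/MS after protein precipitation, with deuterated internal standards. Linear ranges: 2.00–2000 and 10.0–10,000 ng/mL. Noncompartmental analysis used trapezoidal AUC. CL/F came from AUCtau. Below-limit values counted as zero.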

Chinese healthy subjects [3] = format: in vivo, human
In short: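 Safety population comprised all randomized subjects receiving ≥1 double-blind dose (200 or 400 mg daily test compound or placebo, 8 days), analysed by treatment received. TEAEs were counted from first dose to study end and graded by NCI-CTCAE. Vital signs, ECG and local-lab haematology, coagulation, biochemistry, serology, urinalysis and pregnancy tests were monitored. Summaries were descriptive, with no significance testing.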

[4] = test system: healthy volunteers in the United States; conditions: achieved at the 300mg dose, study LX4211-1-101; cited from earlier work
Chinese healthy subjects [5] = experiment: 24-hour urinary glucose excretion; format: in vivo, human
In short: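 Randomized, double-blind, placebo-controlled study in healthy Chinese adults given 200 or 400 mg test compound or placebo orally once daily before the first meal for 8 days. Post-dose urine was pooled over 24 h in 0–8 h and 8–24 h fractions on Day 1 and Day 8. Glucose was assayed centrally, with results withheld from investigators, and reported as absolute excretion.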

[6] = co-administered with food (high fat/high caloric)
[7] = across sotagliflozin treatment groups
[8] = sotagliflozin 200 mg qd, 8 days, N=9
[9] = sotagliflozin 400 mg qd, 8 days, N=9

For CCOc1ccc(Cc2cc([C@@H]3O[C@H](SC)[C@@H](O)[C@H](O)[C@H]3O)ccc2Cl)cc1 [Sotagliflozin], the “accumulation index at steady state” value ([1]; EMA data, European-American populations) is listed as “about 2”, the “Cmax with food compared to fasted condition” value [1, 6] is listed as about 2.5 fold and the “total exposure with food compared to fasted condition” value [1, 6] is listed as about 1.5 fold. For the same compound, the “selectivity for SGLT2 than that for SGLT1” value (SGLT2) was 20 fold, the degree of accumulation ([2]; 200 or 400 mg qd for 8 days) was “less than 2 fold” and the “estimated increase for AUCtau for a 2-fold increase between doses” value ([2]; Day 1, 200 to 400 mg) was 2.02 fold. For the same compound, the “estimated increase for Cmax for a 2-fold increase between doses” value ([2]; Day 1, 200 to 400 mg) was 1.56 fold, the “estimated increase for AUCtau for a 2-fold increase between doses” value ([2]; Day 8, 200 to 400 mg) was 1.70 fold and the “estimated increase for Cmax for a 2-fold increase between doses” value ([2]; Day 8, 200 to 400 mg) was 1.89 fold. It also gave a half-life ([2]; human, plasma, oral, 400 mg, Mean t1/2z, range over 200 and 400 mg dose levels, Day 8) of 20.5 to 22.4 h, a CL/F ([2]; sotagliflozin 200 mg qd, Day 8) of 267 L/h and a CL/F ([2]; sotagliflozin 400 mg qd, Day 8) of 307 L/h. For the same compound, the tolerability (Chinese healthy subjects [3]; 200 mg and 400 mg per day, 8 days) was “well tolerated”, the “PCSAs of QRS interval >110 ms, number of subjects” value (Chinese healthy subjects [3]; 200mg sotagliflozin, none increased from baseline ≥25%) was 2 and the “asymptomatic alanine aminotransferase (ALT) increase” value (Chinese healthy subjects [3]; AE in 1 subject (400 mg group)) was < 2 × upper limit of normal (ULN). The “constipation, number of subjects” value (Chinese healthy subjects [3]; [7]) was 1, the “dizziness, number of subjects” value (Chinese healthy subjects [3]; [7]) was 2 and the “folliculitis, number of subjects” value (Chinese healthy subjects [3]; [7]) was 1. The “TEAE: Blood phosphorus increased” value (Chinese healthy subjects [3]; [8]) was 1 (11.1%) n (%), the “TEAE: Chest discomfort” value (Chinese healthy subjects [3]; [8]) was 1 (11.1%) n (%) and the “TEAE: Dizziness” value (Chinese healthy subjects [3]; [8]) was 1 (11.1%) n (%). For the same compound, the “TEAE: Folliculitis” value (Chinese healthy subjects [3]; [8]) was 1 (11.1%) n (%), the “TEAE: Petechiae” value (Chinese healthy subjects [3]; [8]) was 1 (11.1%) n (%) and the “TEAE: Proteinuria” value (Chinese healthy subjects [3]; [8]) was 1 (11.1%) n (%). For the same compound, the “TEAE: White blood cell count decreased” value (Chinese healthy subjects [3]; [8]) was 1 (11.1%) n (%), the “increased blood ketone body (TEAE value)” value (Chinese healthy subjects [3]; sotagliflozin 400 mg group, 1 subject) was 0.61 mmol/L and the “TEAE: Alanine aminotransferase increased” value (Chinese healthy subjects [3]; [9]) was 1 (11.1%) n (%). For the same compound, the “TEAE: Asthenia” value (Chinese healthy subjects [3]; [9]) was 1 (11.1%) n (%), the “TEAE: Blood ketone body increased” value (Chinese healthy subjects [3]; [9]) was 1 (11.1%) n (%) and the “TEAE: Blood urine present” value (Chinese healthy subjects [3]; [9]) was 1 (11.1%) n (%). The “TEAE: Constipation” value (Chinese healthy subjects [3]; [9]) was 1 (11.1%) n (%), the “TEAE: Dermatitis” value (Chinese healthy subjects [3]; [9]) was 1 (11.1%) n (%) and the “TEAE: Dizziness” value (Chinese healthy subjects [3]; [9]) was 1 (11.1%) n (%). The “TEAE: Haemorrhoidal haemorrhage” value (Chinese healthy subjects [3]; [9]) was 1 (11.1%) n (%), the “TEAE: Headache” value (Chinese healthy subjects [3]; [9]) was 1 (11.1%) n (%) and the “TEAE: Mouth ulceration” value (Chinese healthy subjects [3]; [9]) was 1 (11.1%) n (%). For the same compound, the “TEAEs considered treatment-related by the Investigator” value (Chinese healthy subjects [3]; sotagliflozin groups (200 and 400 mg)) was 44.4%, the “maximum 24 h UGE” value [4] was 44 g and the “24-hour UGE” value (Chinese healthy subjects [5]; sotagliflozin 200 mg qd, Day 1, mean (±SD)) was 188.17 (±51.957) mmol. For the same compound, the “24-hour UGE” value (Chinese healthy subjects [5]; sotagliflozin 200 mg qd, Day 8, mean ± SD) was 213.02 (±67.216) mmol, the “24-hour UGE” value (Chinese healthy subjects [5]; sotagliflozin 400 mg qd, Day 1, mean (±SD)) was 250.18 (±38.063) mmol and the “24-hour UGE” value (Chinese healthy subjects [5]; sotagliflozin 400 mg qd, Day 8, mean ± SD) was 263.90 (±56.665) mmol.
